A selection: hits, their analogues and other compounds. The true share with any hit is near 5.6%.
GRIN3A LBD mod: NR3A (human) ligand-binding domain modulation; 340,000 compounds, 2.5% hits; AID 1259313; NR3A LBD differential scanning fluorimetry, Tm shift; 0% = protein alone, 100% = glycine-bound protein; Tm shift relative to glycine control, % at 25 µM;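 active = melting temperature shift of at least 10% of the positive control shift, at one fixed dose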
CHOP UPR activ: apoptotic UPR (CHOP) activation; activation, % at 10 µM; 330,000 compounds, 0.34% hits; CHO-CHOP luciferase reporter, luminescence; percent of tunicamycin response over DMSO baseline;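 active = at 10 µM dose, activation of 40% or more, normalized to positive control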;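 note: 100% = tunicamycin at 10 µg/mL and 0% = DMSO alone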
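assay system = CHO CHOP reporter cells | amount = 500 CHO-CHOP cells per well | buffer or medium = F12 with 10% FBS | incubation = 16-18 h cell attachment, then 6 h compound exposure, 37 °C | detection = luminescence read with Steady-Glo | read-out = percent activation relative to tunicamycin control | controls = tunicamycin high control, DMSO low control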
UPR XBP1 act: activators of adaptive arm of unfolded protein response (XBP1) | CHO-XBP1 luciferase reporter, IRE1-XBP1 UPR activation, luminescence; percent of tunicamycin response, DMSO as zero | activation, % at 20 µM | 330,000 compounds, 0.33% hits | AID 463104;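 active = versus positive control, 20 µM dose yields 30% or more activation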;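 note: 100% = tunicamycin at 10 µg/mL and 0% = DMSO only wells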
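Assay system: IRE1-XBP1 luciferase reporter CHO line. Input: 1000 cells/well. Buffer or medium: F12 with 10% serum. Doses: 20 µM, 1% DMSO. Times: overnight seeding at 37 °C, 6 h compound treatment at 37 °C. Technique: Steady-Glo luciferase glow luminescence, 10 min after reagent addition.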
MPTP inh: inhibitors of mitochondrial permeability transition pore. 360,000 compounds, 1.4% hits. inhibition, % at 10 µM. isolated mouse mitochondria, Ca2+ swelling absorbance, 30 min;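 active = inhibition of 50% or more, scaled per plate between neutral and stimulator controls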;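 note: 0% = DMSO wells given calcium and 100% = 1 mM EGTA wells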
CHOP inh: CHOP inhibition in unfolded protein response | CHO-K1 CHOP-promoter luciferase, tunicamycin-induced, 15-18 h | inhibition, % at 10 µM | 220,000 compounds, 3.8% hits | AID 2732;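 active = compounds that reduced the stress-induced luciferase reporter signal by more than about 70% of percent inhibition, limit read from the data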;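 note: 0% = tunicamycin plus vehicle and 100% = wells without tunicamycin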
aDG glyco act: increases alpha dystroglycan glycosylation | 360,000 compounds, 0.22% hits | Pro5-aDG cells, alpha-DG glycosylation AlphaScreen (IIH6); 0% Pro5, 100% B10-LARGE cell signal | activation, % at 10 µM;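 active = activation of at least 8% versus controls, or a plate z-score of at least 8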;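 note: Pro5 are CHO cells carrying HIG-tagged alpha-DG that lacks glycosylation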
An asterisk follows results filed as active; / = no result given.

SMILES	GRIN3A LBD mod	CHOP UPR activ	UPR XBP1 act	MPTP inh	CHOP inh	aDG glyco act
CCCCNc1cc(NC(C)=O)cc2cc(OC)c(OC)cc12	-2.6	0.0	-2.1	2.9	/	5.7
N#CC1=C(N)Nc2nc3ccccc3n2C1c1ccc(Cl)cc1 (stereo not given)	37.6*	1.9	-2.9	5.7	89.9*	2.0
CCCCc1c(C)nc(Nc2ccc(OC)cc2)[nH]c1=O	-2.1	2.3	-0.6	5.1	29.3	0.0
Cc1cc(C)c(NC(=O)Cn2nnc(C(=O)NCc3cccs3)c2N)c(C)c1	-1.4	0.1	-2.9	0.5	84.9*	0.2
Cc1cccc2cc(CN(C(=S)NCC(C)C)C3CCCC3)c(=O)[nH]c12	13.1*	2.5	-0.3	-0.1	37.4	0.5
O=C(N/N=C/c1ccc(Cl)c([N+](=O)[O-])c1)C1CC1	-1.5	2.4	-1.2	1.6	3.8	0.3
C/C(=C\C(=O)c1ccc(Br)cc1)NCc1ccc2c(c1)OCO2	-29.8	-0.4	4.1	1.7	5.7	-0.1
COc1ccc(C(=O)NC2CC2)cc1OC1CCN(Cc2cnn(C)c2C)CC1	2.5	0.2	-2.8	-0.5	/	0.7
Cc1ccc(NS(=O)(=O)c2ccc(NC(=O)c3cccc(NC(=O)C(C)C)c3)cc2)cc1	18.4*	0.0	-10.8	1.9	11.9	0.5

Screening data: PubChem, several laboratories
